DTT redox prof – compounds producing H2O2 with reducing agent – biochemical, NIH compound library profiling, artefact control for MLSCN library redox annotation, primary screen. DTT-dependent redox cycling H2O2, phenol red/HRP absorbance; 100% = 100 µM peroxide control, 0% = buffer. activation, % at 10 µM. 0.03% of 200,000 active. AID 878;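 active means activation of at least 50% relative to the plate's high and low controls in the primary single-dose screen; inactive means activation below 50%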;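 further: compound incubated with DTT at 0.8 mM final as the reducing agent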
T cruzi inh – T. cruzi replication inhibition | T. cruzi beta-gal in NIH3T3, luminescence, 90 h | inhibition, % (no concentration beside the values) | 1.4% of 300,000 active;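 active means mean inhibition across valid replicates above about 55%, limit read from the data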;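 further: signal also drops with host cell toxicity which is not excluded here; 0% = plate median of DMSO wells and 100% = zero luminescence signal; higher percent means less beta-gal luminescence so fewer parasites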
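System: NIH/3T3 fibroblasts plus reporter T. cruzi. Medium: DMEM plus 2% FBS. Probe or stimulus: 5000 reporter trypomastigotes per well. Compound: single 50 nL compound addition per well in DMSO. Incubation: co-culture of at least 90 h after 3 h attachment. Detection: GalScreen β-gal luminescence, detergent lysis, 60 min. Evaluation: parasite load inhibition, %.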
MPTP block – inhibitors of mitochondrial permeability transition pore; isolated mouse mitochondria, Ca2+ swelling absorbance, 30 min; inhibition, % at 10 µM; 1.4% of 360,000 active; AID 602449;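 active means inhibition of 50% or more, scaled per plate between neutral and stimulator controls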;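 further: 0% = DMSO wells given calcium and 100% = 1 mM EGTA wells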
Lipid droplet – modulators of hepatic lipid droplet formation. AML12 mouse hepatocytes, oleate lipid droplets, BODIPY imaging. inhibition, % at 6.5 µM. 0.4% of 240,000 active;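 active means lipid droplet intensity inhibited by at least 50%, with more than 500 cells counted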
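Assay system: AML12 hepatocytes (mouse) / Also added: 100 µM oleic acid challenge / Times: overnight treatment with compound plus oleate / Detection: high-content imaging of BODIPY-stained droplets and DAPI nuclei / Evaluation: % inhibition of lipid droplet signal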
Lmaj promast – Leishmania major promastigote growth inhibition; Leishmania major promastigotes, resazurin fluorescence viability; inhibition, % at 10 µM; 9% of 200,000 active; in the data active means inhibition above about 50%;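 further: promastigotes grown with compound for 44 hours at 28 °C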
The depositor's hits bear a star. Shown is part of a subset that was picked to be rich in hits.

Screening Cc1cccc(Nc2nc(-c3cccs3)cs2)n1 returned DTT redox prof 0, T cruzi inh 19, MPTP block 1, Lipid droplet -4 and Lmaj promast 57*.
`C[N+]1(CC(=O)OC2CCCCCCCCCCC2)CCCC1` gave DTT redox prof -1, T cruzi inh 16, MPTP block 0, Lipid droplet -2 and Lmaj promast 100*.
`Cc1cc(C(=O)COC(=O)c2ccc(CO)cc2)c(C)n1CC1COc2ccccc2O1` (stereo unspecified) gave DTT redox prof 1, T cruzi inh 8, MPTP block 0, Lipid droplet -11 and Lmaj promast 55*.
`C=CCn1c(=O)c2ccccc2n2c(SCC(=O)Nc3sc(C)c(CC)c3C(=O)OCC)nnc12` gave DTT redox prof 0, T cruzi inh 27, MPTP block 6, Lipid droplet -1 and Lmaj promast 71*.
CC(C)CC(c1nnnn1Cc1ccc2c(c1)OCO2)N1CCC(C(N)=O)CC1 (stereo unspecified) was read as DTT redox prof 0, T cruzi inh 0, MPTP block 0, Lipid droplet -18 and Lmaj promast -3.
`COc1ccc(CC(=O)Nc2nc(-c3ccncc3)cs2)cc1` gave DTT redox prof 0, T cruzi inh 67*, MPTP block -2, Lipid droplet -1 and Lmaj promast 29.
CCc1cc[n+](C(C(=S)Nc2cccc(C)c2)=C([O-])c2ccc(C)c([N+](=O)[O-])c2)cc1 was read as MPTP block -1.
`CCC1CSC(Nc2ccc(C(=O)/C=C/c3ccc(Oc4ccccc4)cc3)cc2)=N1` (stereo unspecified) gave DTT redox prof 1, T cruzi inh 36, MPTP block 4, Lipid droplet -7 and Lmaj promast 59*.
S=C(Nc1ccccc1Oc1ccccc1)NC1CCCC1 was read as DTT redox prof 1, T cruzi inh 10, MPTP block 0, Lipid droplet -22 and Lmaj promast 61*.
Cc1cc2oc(=O)cc(Cn3ncc(Cl)c(Cl)c3=O)c2cc1Cl was read as DTT redox prof -1, T cruzi inh 57*, MPTP block 0, Lipid droplet 10 and Lmaj promast 100*.
`O=C(COC(=O)c1ccccc1NCCO)NNC(=O)c1cccs1` gave T cruzi inh -7 and MPTP block -1.
For CCCCNS(=O)(=O)c1ccc(Br)cc1N1CCC[C@H]1CO the results were MPTP block 1.
Screening O=S(=O)(NCCOc1ccccc1F)c1cccc(Br)c1 returned MPTP block 1.
`Cc1cc2cc(C(c3nnnn3Cc3ccco3)N3CCc4ccccc43)c(=O)[nH]c2cc1C` (stereo unspecified) gave DTT redox prof 1, T cruzi inh 9, MPTP block -5 and Lmaj promast 20.
COc1ccccc1N1CCN(C2CCCN(C(=O)CC(F)(F)F)C2)CC1 (stereo unspecified) was read as T cruzi inh 4, MPTP block -1 and Lipid droplet 3.
`O=[N+]([O-])/C=C/c1c(OCc2ccccc2)ccc2ccccc12` gave DTT redox prof 1, T cruzi inh 54, MPTP block -4, Lipid droplet 3 and Lmaj promast 100*.
For Cc1ccc(S(=O)(=O)C2(C(=O)N3CCN(c4cc(C)ccc4C)CC3)CC2)cc1 the results were DTT redox prof -1, T cruzi inh 13, MPTP block 2, Lipid droplet -3 and Lmaj promast 72*.
Screening N#Cc1ccncc1Sc1ccc(Cl)cc1 returned T cruzi inh 14 and MPTP block -1.
Screening O=C(CSc1nnc(-c2ccccc2)c(-c2ccccc2)n1)N1CCc2ccccc21 returned DTT redox prof -1, T cruzi inh 22, MPTP block 1, Lipid droplet -24 and Lmaj promast 57*.
`COc1ccc(NC(=O)c2ccc(-n3cccn3)c([N+](=O)[O-])c2)cc1` gave DTT redox prof 0, T cruzi inh 1, MPTP block -3, Lipid droplet -12 and Lmaj promast 7.
CCOc1ccc(C2=CSC3=NCCN23)cc1 was read as T cruzi inh 22, MPTP block 0 and Lipid droplet -1.
`CCN1CCN(c2ccc(S(=O)(=O)N3CCCCC3)cc2NC(=O)c2cc3ccccc3o2)CC1` gave T cruzi inh 76* and MPTP block 18.
Screening COc1ccc(/C=N/Nc2cc(C)nc(N)n2)cc1 returned DTT redox prof 0, T cruzi inh 1, MPTP block 0, Lipid droplet 19 and Lmaj promast 60*.
CCOC(=O)Oc1ccc(C(=O)OCCCN(C)C)cc1OC was read as DTT redox prof 0, T cruzi inh 38, MPTP block 1, Lipid droplet -1 and Lmaj promast -1.
Screening N#Cc1cccc(C(=O)C(=O)N2CCN(c3ccccc3)CC2)c1 returned MPTP block 0.
Screening CCOc1ccc(/C=C/[N+](=O)[O-])c2ccccc12 returned DTT redox prof 1, T cruzi inh -1, MPTP block 4 and Lmaj promast 100*.
For COc1cccc(CN2CCN(C3CCN(c4cccc(C)c4C)CC3)CC2CCO)c1 (stereo unspecified) the results were DTT redox prof 0, T cruzi inh 27, MPTP block 7, Lipid droplet -2 and Lmaj promast 92*.
Screening COc1cccc(CN2CCN(C3CSCCSC3)CC2CCO)c1 (stereo unspecified) returned DTT redox prof 0, T cruzi inh -1, MPTP block 0, Lipid droplet 3 and Lmaj promast -4.
Screening COc1ccc(-c2nn(-c3ccccc3)cc2/C=C/C(=O)N2CCOCC2)cc1OC returned DTT redox prof -2, T cruzi inh 23, MPTP block 2, Lipid droplet -11 and Lmaj promast 28.
Screening Cc1ccc(OCCCCCCN2CCNCC2)c(Br)c1 returned T cruzi inh 33 and MPTP block 0.
O=C(Nc1ccc(NC(=S)NC(=O)c2cccs2)cc1)c1ccccc1 was read as DTT redox prof 0, T cruzi inh 3, MPTP block 1, Lipid droplet 0 and Lmaj promast -3.

From PubChem
